Assay results taken from ChEMBL document CHEMBL3526002, “Tissue distribution and identification of radioactivity components at elimination phase after oral administration of [¹⁴C]CS-1036, an α-amylase inhibitor, to rats” (Drug Metab Dispos, 2013).

Key:
Cerebrum [1] = assay: Drug uptake in albino F344/DuCrlCrlj rat cerebrum assessed as ng equivalent of CS-1036 at 5 mg/kg, po after 8 hrs by liquid scintillation counting; type: ADME, organism-based; parameters: dose 5 mg/kg, dosed compound name [14C]CS-1036, route oral; conditions: in vivo
Outline: (§1)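 Single oral [14C]CS-1036 at 5 mg/kg was given to male rats (159–167 g; n = 3). Cerebrum was collected after aortic bleeding at 1, 4, 8, 24, 72, 168 or 336 h, weighed, and homogenized in 2 volumes of saline. A 0.5 ml aliquot was solubilized in Soluene-350 and counted by LSC with external-standard correction. Results are in ng equivalent/g tissue from specific activity and sample weight.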

[2] = Drug uptake in albino F344/DuCrlCrlj rat bone marrow at 5 mg/kg, po after 8 hrs by liquid scintillation counting; type: ADME, organism-based; parameters: dose 5 mg/kg, dosed compound name [14C]CS-1036, route oral; conditions: in vivo
Small intestine [3] = assay: Drug uptake in albino F344/DuCrlCrlj rat small intestine at 5 mg/kg, po after 336 hrs by liquid scintillation counting; type: ADME, organism-based; parameters: dose 5 mg/kg, dosed compound name [14C]CS-1036, route oral; conditions: in vivo
Plasma = assay: Drug metabolism in albino F344/DuCrlCrlj rat plasma protein assessed as unbound parent compound and metabolite M1 level at 10 mg/kg, po administered for 5 days by liquid scintillation counting; type: ADME, organism-based; parameters: dose 10 mg/kg, dosed compound name [14C]CS-1036, route oral; conditions: in vivo, 120 h
Outline: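 Male F344/DuCrlCrlj rats (n = 3) received oral [14C]CS-1036 at 10 mg/kg/day for 5 days at 24-h intervals, with food freely available. Plasma was taken from the abdominal aorta 24 h after the fifth dose and pooled. It was precipitated with acetonitrile, and the pellets were washed with 0.4 M TCA, 80% methanol and 30% ether/ethanol until washes were below twice background. Pellets were HCl-hydrolysed, and recovered radioactivity was counted by LSC.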

[4] = Drug uptake in albino F344/DuCrlCrlj rat testis assessed as ng equivalent of CS-1036 at 5 mg/kg, po after 336 hrs by liquid scintillation counting; type: ADME, organism-based; parameters: dose 5 mg/kg, dosed compound name [14C]CS-1036, route oral; conditions: in vivo
Adrenal gland [5] = assay: Drug uptake in albino F344/DuCrlCrlj rat adrenal gland assessed as ng equivalent of CS-1036 at 5 mg/kg, po after 4 hrs by liquid scintillation counting; type: ADME, organism-based; parameters: dose 5 mg/kg, dosed compound name [14C]CS-1036, route oral; conditions: in vivo
Adrenal gland [6] = assay: Drug uptake in albino F344/DuCrlCrlj rat adrenal gland at 5 mg/kg, po after 24 hrs by liquid scintillation counting; type: ADME, organism-based; parameters: dose 5 mg/kg, dosed compound name [14C]CS-1036, route oral; conditions: in vivo
[7] = Drug uptake in albino F344/DuCrlCrlj rat brown fat at 5 mg/kg, po after 24 hrs by liquid scintillation counting; type: ADME, organism-based, Brown adipose tissue; parameters: dose 5 mg/kg, dosed compound name [14C]CS-1036, route oral; conditions: in vivo
Adrenal gland [8] = assay: Drug uptake in albino F344/DuCrlCrlj rat adrenal gland assessed as ng equivalent of CS-1036 at 5 mg/kg, po after 336 hrs by liquid scintillation counting; type: ADME, organism-based; parameters: dose 5 mg/kg, dosed compound name [14C]CS-1036, route oral; conditions: in vivo
Pancreas = assay: Drug uptake in albino F344/DuCrlCrlj rat pancreas assessed as ng equivalent of CS-1036 at 5 mg/kg, po after 1 hr by liquid scintillation counting; type: ADME, organism-based; parameters: dose 5 mg/kg, dosed compound name [14C]CS-1036, route oral; conditions: in vivo
Blood [9] = assay: Drug uptake in albino F344/DuCrlCrlj rat blood assessed as ng equivalent of CS-1036 at 5 mg/kg, po after 336 hrs by liquid scintillation counting; type: ADME, organism-based; parameters: dose 5 mg/kg, dosed compound name [14C]CS-1036, route oral; conditions: in vivo
Outline: (§2)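 Male F344/DuCrlCrlj rats (159–167 g; n = 3 per time point) received a single oral dose of [14C]CS-1036 at 5 mg/kg. Blood was taken from the abdominal aorta at 1, 4, 8, 24, 72, 168 and 336 h. Radioactivity was counted by LSC with external-standard efficiency correction. Results were converted to ng equivalent of CS-1036/ml using specific activity and sample volume, and reported as mean + S.D.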

Heart = assay: Drug uptake in albino F344/DuCrlCrlj rat heart at 5 mg/kg, po after 8 hrs by liquid scintillation counting; type: ADME, organism-based; parameters: dose 5 mg/kg, dosed compound name [14C]CS-1036, route oral; conditions: in vivo
Adrenal gland [10] = assay: Drug uptake in albino F344/DuCrlCrlj rat adrenal gland assessed as ng equivalent of CS-1036 at 5 mg/kg, po after 168 hrs by liquid scintillation counting; type: ADME, organism-based; parameters: dose 5 mg/kg, dosed compound name [14C]CS-1036, route oral; conditions: in vivo
[11] = Drug uptake in albino F344/DuCrlCrlj rat urinary bladder at 5 mg/kg, po after 336 hrs by liquid scintillation counting; type: ADME, organism-based; parameters: dose 5 mg/kg, dosed compound name [14C]CS-1036, route oral; conditions: in vivo
[12] = Drug uptake in albino F344/DuCrlCrlj rat fat assessed as ng equivalent of CS-1036 at 5 mg/kg, po after 4 hrs by liquid scintillation counting; type: ADME, organism-based, Adipose tissue; parameters: dose 5 mg/kg, dosed compound name [14C]CS-1036, route oral; conditions: in vivo
Outline: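 Male F344/DuCrlCrlj rats (bought at 7 weeks, acclimatized 5–6 days; 159–167 g; n = 3 per time point) received a single oral dose of [14C]CS-1036 at 5 mg/kg. White adipose tissue was collected after abdominal aortic bleeding at 1, 4, 8, 24, 72, 168 or 336 h. Samples were counted by LSC with external-standard efficiency correction. Results were converted to ng equivalents per g from specific activity and sample weight.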

Stomach [13] = assay: Drug uptake in albino F344/DuCrlCrlj rat stomach at 5 mg/kg, po after 168 hrs by liquid scintillation counting; type: ADME, organism-based; parameters: dose 5 mg/kg, dosed compound name [14C]CS-1036, route oral; conditions: in vivo
Stomach [14] = assay: Drug uptake in albino F344/DuCrlCrlj rat stomach at 5 mg/kg, po after 24 hrs by liquid scintillation counting; type: ADME, organism-based; parameters: dose 5 mg/kg, dosed compound name [14C]CS-1036, route oral; conditions: in vivo
Cerebrum [15] = assay: Drug uptake in albino F344/DuCrlCrlj rat cerebrum assessed as ng equivalent of CS-1036 at 5 mg/kg, po after 72 hrs by liquid scintillation counting; type: ADME, organism-based; parameters: dose 5 mg/kg, dosed compound name [14C]CS-1036, route oral; conditions: in vivo; outline: as §1
Small intestine [16] = assay: Drug uptake in albino F344/DuCrlCrlj rat small intestine assessed as ng equivalent of CS-1036 at 5 mg/kg, po after 4 hrs by liquid scintillation counting; type: ADME, organism-based; parameters: dose 5 mg/kg, dosed compound name [14C]CS-1036, route oral; conditions: in vivo
Zone of skin = assay: Drug uptake in albino F344/DuCrlCrlj rat skin assessed as ng equivalent of CS-1036 at 5 mg/kg, po after 168 hrs by liquid scintillation counting; type: ADME, organism-based; parameters: dose 5 mg/kg, dosed compound name [14C]CS-1036, route oral; conditions: in vivo
Stomach [17] = assay: Drug uptake in albino F344/DuCrlCrlj rat stomach at 5 mg/kg, po after 336 hrs by liquid scintillation counting; type: ADME, organism-based; parameters: dose 5 mg/kg, dosed compound name [14C]CS-1036, route oral; conditions: in vivo
[18] = Drug uptake in albino F344/DuCrlCrlj rat pituitary gland at 5 mg/kg, po after 24 hrs by liquid scintillation counting; type: ADME, organism-based; parameters: dose 5 mg/kg, dosed compound name [14C]CS-1036, route oral; conditions: in vivo
Large intestine = assay: Drug uptake in albino F344/DuCrlCrlj rat large intestine assessed as ng equivalent of CS-1036 at 5 mg/kg, po after 168 hrs by liquid scintillation counting; type: ADME, organism-based; parameters: dose 5 mg/kg, dosed compound name [14C]CS-1036, route oral; conditions: in vivo
Thymus = assay: Drug uptake in albino F344/DuCrlCrlj rat thymus at 5 mg/kg, po after 4 hrs by liquid scintillation counting; type: ADME, organism-based; parameters: dose 5 mg/kg, dosed compound name [14C]CS-1036, route oral; conditions: in vivo
Small intestine [19] = assay: Drug uptake in albino F344/DuCrlCrlj rat small intestine at 5 mg/kg, po after 4 hrs by liquid scintillation counting; type: ADME, organism-based; parameters: dose 5 mg/kg, dosed compound name [14C]CS-1036, route oral; conditions: in vivo
Cerebellum [20] = assay: Drug uptake in albino F344/DuCrlCrlj rat cerebellum assessed as ng equivalent of CS-1036 at 5 mg/kg, po after 168 hrs by liquid scintillation counting; type: ADME, organism-based; parameters: dose 5 mg/kg, dosed compound name [14C]CS-1036, route oral; conditions: in vivo
[21] = Drug uptake in albino F344/DuCrlCrlj rat trachea assessed as ng equivalent of CS-1036 at 5 mg/kg, po after 24 hrs by liquid scintillation counting; type: ADME, organism-based; parameters: dose 5 mg/kg, dosed compound name [14C]CS-1036, route oral; conditions: in vivo
Adrenal gland [22] = assay: Drug uptake in albino F344/DuCrlCrlj rat adrenal gland at 5 mg/kg, po after 72 hrs by liquid scintillation counting; type: ADME, organism-based; parameters: dose 5 mg/kg, dosed compound name [14C]CS-1036, route oral; conditions: in vivo
Cerebellum [23] = assay: Drug uptake in albino F344/DuCrlCrlj rat cerebellum assessed as ng equivalent of CS-1036 at 5 mg/kg, po after 336 hrs by liquid scintillation counting; type: ADME, organism-based; parameters: dose 5 mg/kg, dosed compound name [14C]CS-1036, route oral; conditions: in vivo
Blood [24] = assay: Drug uptake in albino F344/DuCrlCrlj rat blood assessed as ng equivalent of CS-1036 at 5 mg/kg, po after 168 hrs by liquid scintillation counting; type: ADME, organism-based; parameters: dose 5 mg/kg, dosed compound name [14C]CS-1036, route oral; conditions: in vivo; outline: as §2

Radiolabel recovery (Cerebrum [1]): 1.44 ngequiv/g | Radiolabel recovery [2]: 75 ngequiv/g | Radiolabel recovery (Small intestine [3]): 6.54 ngequiv/g | Radiolabel recovery (Plasma): 11.3% | Radiolabel recovery [4]: 2.06 ngequiv/g | Radiolabel recovery (Adrenal gland [5]): 8.6 ngequiv/g | Radiolabel recovery (Adrenal gland [6]): 81.8 ngequiv/g | Radiolabel recovery [7]: 200 ngequiv/g | Radiolabel recovery (Adrenal gland [8]): 8.2 ngequiv/g | Radiolabel recovery (Pancreas): 11 ngequiv/g | Radiolabel recovery (Blood [9]): 0.2 ngequiv/ml | Radiolabel recovery (Heart): 27.2 ngequiv/g | Radiolabel recovery (Adrenal gland [10]): 93 ngequiv/g | Radiolabel recovery [11]: 11.7 ngequiv/g | Radiolabel recovery [12]: 1.74 ngequiv/g | Radiolabel recovery (Stomach [13]): 23.9 ngequiv/g | Radiolabel recovery (Stomach [14]): 118 ngequiv/g | Radiolabel recovery (Cerebrum [15]): 4.88 ngequiv/g | Radiolabel recovery (Small intestine [16]): 903 ngequiv/g | Radiolabel recovery (Zone of skin): 23.9 ngequiv/g | Radiolabel recovery (Stomach [17]): 11.9 ngequiv/g | Radiolabel recovery [18]: 70.8 ngequiv/g | Radiolabel recovery (Large intestine): 19 ngequiv/g | Radiolabel recovery (Thymus): 22 ngequiv/g | Radiolabel recovery (Small intestine [19]): 965 ngequiv/g | Radiolabel recovery (Cerebellum [20]): 3.37 ngequiv/g | Radiolabel recovery [21]: 7.1 ngequiv/g | Radiolabel recovery (Adrenal gland [22]): 99.7 ngequiv/g | Radiolabel recovery (Cerebellum [23]): 3.05 ngequiv/g | Radiolabel recovery (Blood [24]): 3.52 ngequiv/ml
Compound: C[C@H]1O[C@@H](O[C@H]2[C@H](O)[C@@H](O)[C@@H](O[14C@H]3[14C@H](O)[14CH2]N[14C@@H]3[14CH2]O)O[C@@H]2CO)[C@H](O)[C@@H](O)[C@@H]1O
